Measurements reported in ChEMBL document CHEMBL1132919, “Structure-activity studies for a novel series of tricyclic substituted hexahydrobenz[e]isoindole alpha(1A) adrenoceptor antagonists as potential agents for the symptomatic treatment of benign prostatic hyperplasia (BPH)” (J Med Chem, 2000).

Legend:
[1] = target: T1, Alpha-1D adrenergic receptor (Rattus norvegicus, UniProt P23944); assay: In vitro binding affinity using [3H]prazosin as radioligand against adrenoceptor alpha 1d expressed in LTK cell; assay type: cell-based
T1 sequence (P23944 whole entry): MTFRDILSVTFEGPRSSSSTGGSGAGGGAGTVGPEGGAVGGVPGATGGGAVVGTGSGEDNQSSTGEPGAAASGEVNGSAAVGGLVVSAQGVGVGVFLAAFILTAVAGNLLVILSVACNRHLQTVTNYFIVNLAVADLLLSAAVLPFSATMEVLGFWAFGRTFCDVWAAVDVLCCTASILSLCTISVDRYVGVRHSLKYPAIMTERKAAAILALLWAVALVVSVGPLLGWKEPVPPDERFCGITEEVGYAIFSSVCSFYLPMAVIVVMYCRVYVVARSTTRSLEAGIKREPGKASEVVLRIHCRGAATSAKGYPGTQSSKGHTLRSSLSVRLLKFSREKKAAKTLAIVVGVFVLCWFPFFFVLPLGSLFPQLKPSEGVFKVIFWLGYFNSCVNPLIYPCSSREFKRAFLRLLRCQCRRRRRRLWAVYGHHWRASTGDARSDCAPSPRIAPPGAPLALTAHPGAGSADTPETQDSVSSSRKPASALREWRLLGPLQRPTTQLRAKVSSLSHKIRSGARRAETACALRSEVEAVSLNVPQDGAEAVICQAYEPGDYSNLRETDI
Procedure, shortened: (§1)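 Membranes from mouse LTK- fibroblasts stably expressing cloned hamster α1B or rat α1D, grown in roller bottles, frozen in liquid N2 and stored at -70 °C. Incubated with [3H]-prazosin ~200 pM, ~0.1 mg protein per tube, in 50 mM Tris-HCl pH 7.4 for 60 min at 25 °C; nonspecific binding defined by 10^-5 M phentolamine (final).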

[2] = target: T2, Alpha-1B adrenergic receptor (Mesocricetus auratus, UniProt P18841); assay: In vitro binding affinity using [3H]prazosin as radioligand against adrenoceptor alpha 1b expressed in LTK cell; assay type: cell-based; procedure, shortened: as §1
T2 sequence (P18841 whole entry): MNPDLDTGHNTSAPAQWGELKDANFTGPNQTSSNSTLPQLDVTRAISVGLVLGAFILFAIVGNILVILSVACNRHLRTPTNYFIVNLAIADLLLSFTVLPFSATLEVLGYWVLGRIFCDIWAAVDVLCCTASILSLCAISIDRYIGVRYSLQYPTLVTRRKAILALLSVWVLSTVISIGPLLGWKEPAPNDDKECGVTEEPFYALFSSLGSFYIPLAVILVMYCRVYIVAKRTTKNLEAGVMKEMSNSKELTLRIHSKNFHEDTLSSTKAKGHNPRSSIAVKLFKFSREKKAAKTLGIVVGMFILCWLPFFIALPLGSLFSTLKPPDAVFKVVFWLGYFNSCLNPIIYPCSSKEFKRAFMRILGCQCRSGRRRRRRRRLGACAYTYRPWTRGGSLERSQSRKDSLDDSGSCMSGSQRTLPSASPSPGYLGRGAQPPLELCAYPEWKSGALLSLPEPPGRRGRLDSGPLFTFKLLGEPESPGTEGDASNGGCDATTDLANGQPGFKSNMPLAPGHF

[3] = target: T3, Alpha-1A adrenergic receptor (Rattus norvegicus, UniProt P43140); assay: In vitro binding affinity using [3H]prazosin as radioligand against adrenoceptor alpha 1A
T3 sequence (P43140 whole entry): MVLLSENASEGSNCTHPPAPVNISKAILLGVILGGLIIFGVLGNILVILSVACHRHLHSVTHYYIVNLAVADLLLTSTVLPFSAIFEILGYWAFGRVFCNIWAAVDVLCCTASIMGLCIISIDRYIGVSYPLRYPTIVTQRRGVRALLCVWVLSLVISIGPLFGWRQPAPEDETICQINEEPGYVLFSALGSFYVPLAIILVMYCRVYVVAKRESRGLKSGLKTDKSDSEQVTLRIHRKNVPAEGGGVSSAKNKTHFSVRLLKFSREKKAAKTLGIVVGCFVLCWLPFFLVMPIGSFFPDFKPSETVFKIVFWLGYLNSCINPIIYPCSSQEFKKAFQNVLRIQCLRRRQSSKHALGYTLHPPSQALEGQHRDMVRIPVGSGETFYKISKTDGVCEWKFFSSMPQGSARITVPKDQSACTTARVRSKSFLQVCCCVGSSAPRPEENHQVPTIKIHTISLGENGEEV
Procedure, shortened: (§2)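 Binding to pharmacologically defined α1A site in rat submaxillary gland membranes; [3H]-prazosin ~200 pM, nonspecific binding with 10^-5 M phentolamine (final); ~0.1 mg protein per tube in 50 mM Tris-HCl pH 7.4, 60 min at 25 °C.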

Canis familiaris [4] = species on record: Canis familiaris; assay: (§3) Intraurethral pressure (IUP) in Beagle dogs values are expressed as pseudo pA2 values.; details: Canis lupus familiaris, Urethra, read-out: pA2 (converted)
Canis familiaris [5] = species on record: Canis familiaris; assay: Antagonist dissociation constant in dog prostate; details: Canis lupus familiaris, Prostate gland, read-out: pA2 (converted)
[6] = target: T2, Alpha-1B adrenergic receptor; assay: In vitro binding affinity using [3H]prazosin as radioligand against alpha-1B adrenergic receptor expressed in LTK cell; assay type: cell-based; procedure, shortened: as §1
Rattus norvegicus [7] = species on record: Rattus norvegicus; assay: Antagonist dissociation constant in rat vas deferens; details: read-out: pA2 (converted)
Rattus norvegicus [8] = species on record: Rattus norvegicus; assay: Pseudo ED50 in Spontaneously Hypertensive Rat (SHR) model; assay type: functional
Procedure, shortened: (§4)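 Male SHR (300-325 g), briefly anesthetized with Penthrane, catheterized in femoral artery (MAP) and vein (dosing). After 2.5 h recovery and a 30 min predose control period, one iv antagonist dose per rat in an ascending paradigm; MAP and HR recorded over 60 min. Trapezoidal AUC of percent change in MAP (T60 AUC); ED50 is the dose lowering MAP by 50% of normotensive.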

Rattus norvegicus [9] = species on record: Rattus norvegicus; assay: Antagonist dissociation constant in rat spleen; details: read-out: pA2 (converted)
[10] = target: T1, Alpha-1D adrenergic receptor; assay: In vitro binding affinity using [3H]prazosin as radioligand against alpha-1D adrenergic receptor expressed in LTK cell; assay type: cell-based; procedure, shortened: as §1
Rattus norvegicus [11] = species on record: Rattus norvegicus; assay: Pseudo ED50 in Spontaneously Hypertensive Rat (SHR) model. Number determinations => 3.; assay type: functional; procedure, shortened: as §4
Rattus norvegicus [12] = species on record: Rattus norvegicus; assay: Antagonist dissociation constant in rat spleen, number of determinations => 3.; details: read-out: pA2 (converted)
Canis familiaris [13] = species on record: Canis familiaris; assay: as §3; assay type: functional, Canis lupus familiaris, Urethra
Rattus norvegicus [14] = species on record: Rattus norvegicus; assay: Antagonist dissociation constant in rat vas deferens, number of determinations => 3.; details: read-out: pA2 (converted)
Rattus norvegicus [15] = species on record: Rattus norvegicus; assay: Determination Pseudo pED50 in Spontaneously Hypertensive Rat (SHR) model; assay type: functional; procedure, shortened: as §4
Cricetulus griseus = species on record: Cricetulus griseus; assay: Ratio between Ki(alpha-1b)/Ki(alpha1A)
Rattus norvegicus [16] = species on record: Rattus norvegicus; assay: Determination of Pseudo pED50 in Spontaneously Hypertensive Rat (SHR) model. Number determinations => 3.; assay type: functional; procedure, shortened: as §4
[17] = target: T3, Alpha-1A adrenergic receptor; assay: In vitro binding affinity using [3H]prazosin as radioligand against alpha-1A adrenergic receptor; procedure, shortened: as §2
Canis familiaris [18] = species on record: Canis familiaris; assay: Antagonist dissociation constant in dog prostate, number of determinations => 3.; details: Canis lupus familiaris, Prostate gland; read-out: pA2 (converted)

Structure (SMILES): COc1cccc2c1CC[C@H]1CN(CCn3c(=O)[nH]c4c(sc5ccc(Cl)nc54)c3=O)C[C@@H]21
- Ki [1]: 0.61 nM
- Ki [2]: 4.15 nM
- Ki [3]: 0.38 nM

Structure (SMILES): COc1cccc2c1CC[C@H]1CN(CCn3c(=O)[nH]c4c(sc5cccnc54)c3=O)C[C@@H]21
- Kb (Canis familiaris [4]): 6.76 nM
- Kb (Canis familiaris [5]): 0.776 nM
- Ki [6]: 3.39 nM
- Kb (Rattus norvegicus [7]): 1.17 nM
- pED50 (Rattus norvegicus [8]): 5.33
- Kb (Rattus norvegicus [9]): 12.9 nM
- Ki [10]: 0.51 nM

Structure (SMILES): COc1cc2nc(N(C)CCCNC(=O)C3CCCO3)nc(N)c2cc1OC (stereo unspecified) [ALFUZOSIN]
- SHR (Rattus norvegicus [11]): 6.58
- Kb (Rattus norvegicus [12]): 4.9 nM
- IUP (Canis familiaris [13]): 6.87
- Kb (Rattus norvegicus [14]): 24.5 nM

Structure (SMILES): COc1cc2nc(N3CCN(C(=O)C4COc5ccccc5O4)CC3)nc(N)c2cc1OC (stereo unspecified) [DOXAZOSIN]
- Kb (Canis familiaris [4]): 75.9 nM
- pED50 (Rattus norvegicus [15]): 6.5
- Kb (Rattus norvegicus [7]): 2.04 nM
- Kb (Rattus norvegicus [9]): 0.309 nM

Structure (SMILES): COc1cc2nc(N3CCN(C(=O)C4CCCO4)CC3)nc(N)c2cc1OC (stereo unspecified) [TERAZOSIN]
- SHR (Rattus norvegicus [11]): 6.64
- Kb (Rattus norvegicus [12]): 2.51 nM
- IUP (Canis familiaris [13]): 7.02

Structure (SMILES): COc1cccc2c1CC[C@H]1CN(CCn3c(=O)[nH]c4c(sc5ncccc54)c3=O)C[C@@H]21
- Kb (Canis familiaris [4]): 5.62 nM
- Kb (Canis familiaris [5]): 1.66 nM
- Ki [6]: 6.12 nM
- Selectivity ratio (Cricetulus griseus): 10.4
- pED50 (Rattus norvegicus [16]): 5.35
- Kb (Rattus norvegicus [7]): 2.24 nM
- Kb (Rattus norvegicus [9]): 16.2 nM
- Ki [10]: 0.69 nM
- Ki [17]: 0.59 nM

Structure (SMILES): COc1cccc2c1CC[C@H]1CN(CCn3c(=O)[nH]c4c(sc5ncc(Cl)nc54)c3=O)C[C@@H]21
- SHR (Rattus norvegicus [11]): 4.77
- Ki [1]: 3.83 nM
- Kb (Rattus norvegicus [12]): 44.7 nM
- IUP (Canis familiaris [13]): 8.28
- Kb (Rattus norvegicus [14]): 1.1 nM
- Ki [2]: 35.1 nM
- Ki [3]: 0.69 nM
- Kb (Canis familiaris [18]): 0.447 nM

Structure (SMILES): CCOc1ccccc1OCCN[C@H](C)Cc1ccc(OC)c(S(N)(=O)=O)c1 [TAMSULOSIN]
- SHR (Rattus norvegicus [11]): 7.33
- Kb (Rattus norvegicus [12]): 0.204 nM
- IUP (Canis familiaris [13]): 8.87
- Kb (Rattus norvegicus [14]): 0.339 nM
- Ki [2]: 0.2 nM

Structure (SMILES): COc1cccc2c1CC[C@H]1CN(CCn3c(=O)[nH]c4c(sc5cccc(C)c54)c3=O)C[C@@H]21
- Ki [6]: 6.95 nM
- Selectivity ratio (Cricetulus griseus): 5.38
- Ki [10]: 0.88 nM
- Ki [17]: 1.29 nM

Structure (SMILES): COc1cccc2c1CC[C@H]1CN(CCn3c(=O)[nH]c4c(sc5ccc(C(=O)N(C)C)cc54)c3=O)C[C@@H]21
- Ki [6]: 1.7 nM
- Selectivity ratio (Cricetulus griseus): 6.07
- Ki [10]: 0.63 nM
- Ki [17]: 0.28 nM
